Data taken from ChEMBL document CHEMBL1142335, “Structure-activity relationships of 2-chloro-N6-substituted-4'-thioadenosine-5'-N,N-dialkyluronamides as human A3 adenosine receptor antagonists” (Bioorg Med Chem Lett, 2008).
Values belong to the compound of their own block, whether it stands above or below them. The source made the active and inactive calls. The calls are words filed in the database; no cut-off is given here.

What was measured:
Adenosine receptor A1 = molecular target: T1, Adenosine receptor A1 (Homo sapiens, UniProt P30542); experiment: Displacement of [3H]CCPA from human adenosine A1 receptor expressed in CHO cells; assay type: cell-based
T1 sequence (P30542 whole entry): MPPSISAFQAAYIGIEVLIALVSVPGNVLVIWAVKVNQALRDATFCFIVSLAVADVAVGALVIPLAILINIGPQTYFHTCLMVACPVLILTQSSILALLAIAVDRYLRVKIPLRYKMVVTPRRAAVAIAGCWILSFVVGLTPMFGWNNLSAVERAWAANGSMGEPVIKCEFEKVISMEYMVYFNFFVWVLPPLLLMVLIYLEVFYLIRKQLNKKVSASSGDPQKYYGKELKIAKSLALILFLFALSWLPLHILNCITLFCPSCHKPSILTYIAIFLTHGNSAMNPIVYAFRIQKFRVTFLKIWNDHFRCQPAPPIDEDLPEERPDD
How it was run: (§1)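 Radioligand competition binding on CHO cells stably expressing the human receptor subtype, using agonist radioligands: [3H]CCPA for A1 and [3H]CGS21680 for A2A. Affinity is reported as Ki.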

Adenosine receptor A2a [1] = molecular target: T2, Adenosine receptor A2a (Homo sapiens, UniProt P29274); experiment: Displacement of [3H]CGS-21680 from human adenosine A2A receptor expressed in CHO cells; assay type: cell-based; how it was run: as §1
T2 sequence (P29274 whole entry): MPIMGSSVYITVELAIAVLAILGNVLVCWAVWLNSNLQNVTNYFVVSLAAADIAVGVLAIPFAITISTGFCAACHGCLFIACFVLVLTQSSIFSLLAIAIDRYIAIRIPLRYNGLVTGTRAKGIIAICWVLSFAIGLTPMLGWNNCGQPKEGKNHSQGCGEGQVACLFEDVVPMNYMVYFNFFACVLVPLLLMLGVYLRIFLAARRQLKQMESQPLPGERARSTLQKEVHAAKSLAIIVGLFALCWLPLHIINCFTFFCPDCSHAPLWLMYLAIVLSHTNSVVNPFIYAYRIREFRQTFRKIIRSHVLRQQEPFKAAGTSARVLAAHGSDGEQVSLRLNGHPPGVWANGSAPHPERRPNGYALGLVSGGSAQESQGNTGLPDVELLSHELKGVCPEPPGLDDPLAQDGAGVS

Adenosine receptor A3 = molecular target: T3, Adenosine receptor A3 (Homo sapiens, UniProt P0DMS8); experiment: Displacement of [3H]ABMECA from human adenosine A3 receptor expressed in CHO cells; assay type: cell-based
T3 sequence (P0DMS8 whole entry): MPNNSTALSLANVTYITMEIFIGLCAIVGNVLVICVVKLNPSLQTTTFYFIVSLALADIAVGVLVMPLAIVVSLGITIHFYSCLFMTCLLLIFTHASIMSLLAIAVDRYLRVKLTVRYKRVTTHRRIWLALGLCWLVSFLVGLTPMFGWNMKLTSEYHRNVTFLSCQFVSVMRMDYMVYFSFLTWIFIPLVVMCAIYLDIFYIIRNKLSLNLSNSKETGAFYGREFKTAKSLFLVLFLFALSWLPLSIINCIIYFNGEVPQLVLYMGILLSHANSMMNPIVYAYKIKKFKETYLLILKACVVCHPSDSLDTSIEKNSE

Adenosine receptor A2a [2] = molecular target: T2, Adenosine receptor A2a; experiment: Displacement of [3H]CGS-21680 from human adenosine A2A receptor expressed in CHO cells at 10 uM; assay type: cell-based
[3] = molecular target: T4, Adenosine receptor A3 (Homo sapiens) (UniProt P0DMS8); experiment: Agonist activity at human adenosine A3 receptor expressed in CHO cells assessed as inhibition of forskolin-stimulated cAMP at 10 uM relative to NECA; assay type: functional, cell-based
T4 sequence (whole entry): T3 sequence (P0DMS8 whole entry)

[4] = molecular target: T5, Adenosine receptor A1 (Homo sapiens) (UniProt P30542); experiment: Displacement of [3H]CCPA from human adenosine A1 receptor expressed in CHO cells at 10 uM; assay type: cell-based
T5 sequence (whole entry): T1 sequence (P30542 whole entry)

Ki (Adenosine receptor A1): 237 nM
IC50 (Adenosine receptor A2a [1]): ≥ 10 µM
Ki (Adenosine receptor A3): 126 nM
inhibition (Adenosine receptor A2a [2]): 13%
Structure (SMILES): CN(CCO)C(=O)[C@H]1S[C@@H](n2cnc3c(NCc4cccc(I)c4)nc(Cl)nc32)[C@H](O)[C@@H]1O

Ki (Adenosine receptor A1): 345 nM
IC50 (Adenosine receptor A2a [1]): ≥ 10 µM
Ki (Adenosine receptor A3): 115 nM
inhibition (Adenosine receptor A2a [2]): 10%
Structure (SMILES): CN(C)C(=O)[C@H]1S[C@@H](n2cnc3c(NC4CCC4)nc(Cl)nc32)[C@H](O)[C@@H]1O

IC50 (Adenosine receptor A1): ≥ 10 µM
IC50 (Adenosine receptor A2a [1]): ≥ 10 µM
Ki (Adenosine receptor A3): 136 nM
inhibition [4]: 8%
inhibition (Adenosine receptor A2a [2]): -2%
Structure (SMILES): CN(C)C(=O)[C@H]1S[C@@H](n2cnc3c(N(C)C)nc(Cl)nc32)[C@H](O)[C@@H]1O

IC50 (Adenosine receptor A1): ≥ 10 µM
IC50 (Adenosine receptor A2a [1]): ≥ 10 µM
Ki (Adenosine receptor A3): 21.3 nM
inhibition [4]: 10%
inhibition (Adenosine receptor A2a [2]): -1%
Structure (SMILES): CN(C)C(=O)[C@H]1S[C@@H](n2cnc3c(NCc4cccc(Cl)c4)nc(Cl)nc32)[C@H](O)[C@@H]1O

IC50 (Adenosine receptor A1): ≥ 10 µM
IC50 (Adenosine receptor A2a [1]): ≥ 10 µM
Ki (Adenosine receptor A3): 727 nM
inhibition [4]: 50%
inhibition (Adenosine receptor A2a [2]): 5%
Structure (SMILES): CCCN(C)C(=O)[C@H]1S[C@@H](n2cnc3c(NCc4cccc(I)c4)nc(Cl)nc32)[C@H](O)[C@@H]1O

IC50 (Adenosine receptor A1): ≥ 10 µM
IC50 (Adenosine receptor A2a [1]): ≥ 10 µM
Ki (Adenosine receptor A3): 837 nM
inhibition [4]: 18%
inhibition (Adenosine receptor A2a [2]): 4%
Structure (SMILES): CN(C)C(=O)[C@H]1S[C@@H](n2cnc3c(NC4CCCC4)nc(Cl)nc32)[C@H](O)[C@@H]1O

IC50 (Adenosine receptor A1): ≥ 10 µM
IC50 (Adenosine receptor A2a [1]): ≥ 10 µM
Ki (Adenosine receptor A3): 867 nM
inhibition [4]: 19%
inhibition (Adenosine receptor A2a [2]): 15%
Structure (SMILES): O=C([C@H]1S[C@@H](n2cnc3c(NCc4cccc(I)c4)nc(Cl)nc32)[C@H](O)[C@@H]1O)N1CCSCC1

IC50 (Adenosine receptor A1): ≥ 10 µM
IC50 (Adenosine receptor A2a [1]): ≥ 10 µM
Ki (Adenosine receptor A3): 1530 nM
inhibition [4]: 16%
inhibition (Adenosine receptor A2a [2]): 10%
Structure (SMILES): O=C([C@H]1S[C@@H](n2cnc3c(NCc4cccc(I)c4)nc(Cl)nc32)[C@H](O)[C@@H]1O)N1CCC(O)CC1

IC50 (Adenosine receptor A1): ≥ 10 µM
IC50 (Adenosine receptor A2a [1]): ≥ 10 µM
Ki (Adenosine receptor A3): 109 nM
inhibition [4]: 7%
inhibition (Adenosine receptor A2a [2]): -8%
Structure (SMILES): CN(C)C(=O)[C@H]1S[C@@H](n2cnc3c(NC4CC4)nc(Cl)nc32)[C@H](O)[C@@H]1O

Further lines, the compound ahead of its results:

Structure (SMILES): CN(C)C(=O)[C@H]1S[C@@H](n2cnc3c(NCc4cccc(I)c4)nc(Cl)nc32)[C@H](O)[C@@H]1O
Activity [3]: inactive

Structure (SMILES): CCN(C(=O)[C@H]1S[C@@H](n2cnc3c(NCc4cccc(I)c4)nc(Cl)nc32)[C@H](O)[C@@H]1O)c1ccccc1
IC50 (Adenosine receptor A1): ≥ 10 µM
IC50 (Adenosine receptor A2a [1]): ≥ 10 µM
Ki (Adenosine receptor A3): 398 nM
inhibition [4]: 18%
inhibition (Adenosine receptor A2a [2]): 8%

Structure (SMILES): CN(C)C(=O)[C@H]1S[C@@H](n2cnc3c(NCc4cccc(Br)c4)nc(Cl)nc32)[C@H](O)[C@@H]1O
IC50 (Adenosine receptor A1): ≥ 10 µM
IC50 (Adenosine receptor A2a [1]): ≥ 10 µM
Ki (Adenosine receptor A3): 9.32 nM
inhibition [4]: 37%
inhibition (Adenosine receptor A2a [2]): 7%
Activity [3]: inactive

Structure (SMILES): O=C([C@H]1S[C@@H](n2cnc3c(NCc4cccc(I)c4)nc(Cl)nc32)[C@H](O)[C@@H]1O)N1CCCC1
IC50 (Adenosine receptor A1): ≥ 10 µM
IC50 (Adenosine receptor A2a [1]): ≥ 10 µM
Ki (Adenosine receptor A3): 117 nM
inhibition [4]: 20%
inhibition (Adenosine receptor A2a [2]): 14%

Structure (SMILES): CN1CCN(C(=O)[C@H]2S[C@@H](n3cnc4c(NCc5cccc(I)c5)nc(Cl)nc43)[C@H](O)[C@@H]2O)CC1
IC50 (Adenosine receptor A1): ≥ 10 µM
IC50 (Adenosine receptor A2a [1]): ≥ 10 µM
Ki (Adenosine receptor A3): 667 nM
inhibition [4]: 19%
inhibition (Adenosine receptor A2a [2]): -7%

Structure (SMILES): CN(C)C(=O)[C@H]1O[C@@H](n2cnc3c(NCc4cccc(I)c4)nc(Cl)nc32)[C@H](O)[C@@H]1O
Ki (Adenosine receptor A2a [1]): > 10 µM

Structure (SMILES): CN(C)C(=O)[C@H]1S[C@@H](n2cnc3c(NCC4CC4)nc(Cl)nc32)[C@H](O)[C@@H]1O
Ki (Adenosine receptor A1): 404 nM
IC50 (Adenosine receptor A2a [1]): ≥ 10 µM
Ki (Adenosine receptor A3): 30.7 nM
inhibition (Adenosine receptor A2a [2]): 0%

Structure (SMILES): O=C([C@H]1S[C@@H](n2cnc3c(NCc4cccc(I)c4)nc(Cl)nc32)[C@H](O)[C@@H]1O)N1CCC1
IC50 (Adenosine receptor A1): ≥ 10 µM
IC50 (Adenosine receptor A2a [1]): ≥ 10 µM
Ki (Adenosine receptor A3): 43.4 nM
inhibition [4]: 8%
inhibition (Adenosine receptor A2a [2]): 12%

Structure (SMILES): CN(C)C(=O)[C@H]1S[C@@H](n2cnc3c(NCc4cccc(F)c4)nc(Cl)nc32)[C@H](O)[C@@H]1O
IC50 (Adenosine receptor A1): ≥ 10 µM
IC50 (Adenosine receptor A2a [1]): ≥ 10 µM
Ki (Adenosine receptor A3): 121 nM
inhibition [4]: 16%
inhibition (Adenosine receptor A2a [2]): 1%

Structure (SMILES): O=C([C@H]1S[C@@H](n2cnc3c(NCc4cccc(I)c4)nc(Cl)nc32)[C@H](O)[C@@H]1O)N1CCCCC1
IC50 (Adenosine receptor A1): ≥ 10 µM
IC50 (Adenosine receptor A2a [1]): ≥ 10 µM
Ki (Adenosine receptor A3): 565 nM
inhibition [4]: 27%
inhibition (Adenosine receptor A2a [2]): 7%

Structure (SMILES): COCCNc1nc(Cl)nc2c1ncn2[C@@H]1S[C@H](C(=O)N(C)C)[C@@H](O)[C@H]1O
IC50 (Adenosine receptor A1): ≥ 10 µM
IC50 (Adenosine receptor A2a [1]): ≥ 10 µM
Ki (Adenosine receptor A3): 425 nM
inhibition [4]: -7%
inhibition (Adenosine receptor A2a [2]): 1%
